According to paper PMC11774189 (RSC Advances, 2025):
Read-outs that look alike come from different tables or passages of the source.

Tests used:
[1] = system: A549 (non-small lung cancer) cell line; assay: MTT cytotoxicity assay, A549 cells; format: cell-based, human; conditions: read-out: IC50, A549
[2] = system: KB (epidermoid carcinoma) cell line; assay: MTT cytotoxicity assay, KB cells; format: cell-based, human; conditions: read-out: IC50, KB
[3] = system: Hek-293 human embryonic kidney cells; assay: MTT cytotoxicity assay, Hek-293 cells; format: cell-based; conditions: for IC50: read-out: IC50, Hek-293; for fold lower cytotoxicity against Hek-293 cells than to A549: Hek-293 vs A549
[4] = system: MCF7 (breast cancer) cell line; assay: MTT cytotoxicity assay, MCF7 cells; format: cell-based, human; conditions: read-out: IC50, MCF7
[5] = system: HepG2 (hepatoma carcinoma) cell line; assay: MTT cytotoxicity assay, HepG2 cells; format: cell-based, human; conditions: read-out: IC50, HepG2
[6] = system: A549 cells; assay: Annexin-V FITC and PI flow cytometry assay for apoptosis; format: cell-based, human; conditions: 48 hours
Outline: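 A549 cells seeded at 5×10^5 per 25 cm² flask, treated 48 h with test compound (0.45, 0.9, 1.8 μM), DMSO 1% vehicle or camptothecin 2 μM. Harvested, washed in cold PBS, resuspended in binding buffer, stained with annexin V plus PI (1 mg mL⁻¹ stock), 15 min at 37 °C, diluted in binding buffer, analysed by flow cytometry. Quadrants: live, early apoptotic, late apoptotic, necrotic.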

[7] = system: A549 cells; assay: Cell cycle analysis by PI flow cytometry; format: cell-based, human; conditions: 24 hours
Outline: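 A549 cells seeded at 3×10^5 per 25 cm² flask; exposed 24 h to test compound (0.45, 0.9, 1.8 μM) or DMSO 0.5%. Cells washed twice in PBS, fixed in ice-cold 70% ethanol at –20 °C for 2 h, pelleted, treated with RNase A (2.5 mg mL⁻¹) 15 min at 37 °C, stained 30 min with PI (1 mg mL⁻¹ stock), then flow cytometry for phase distribution.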

## 4′,6′-Dimethyl-3H-spiro[benzo[g]furo[3,4-b]quinoline-11,3′-indoline]-1,2′,5,10(4H)-tetraone [Compound 7g]
[1]; MTT, 3 days incubation
  IC50: 1.67 ± 0.17 µM
[2]; MTT, 3 days incubation
  IC50: 4.85 ± 0.41 µM
[3]; MTT, 3 days incubation
  IC50: 7.27 ± 0.78 µM
[4]; MTT, 3 days incubation
  IC50: 2.62 ± 0.22 µM
[5]; MTT, 3 days incubation
  IC50: 6.74 ± 0.68 µM

## CC[C@@]1(O)C(=O)OCc2c1cc1n(c2=O)Cc2cc3ccccc3nc2-1 [Camptothecin, reference compound]
[6]; A549, 2 μM
  % early apoptosis cells (Q2-4): 30.71%
  % late apoptosis cells (Q2-2): 11.05%
  % necrotic cells (Q2-1): 1.99%
  % total apoptosis cells: 41.76%

## O=C1OCC2=C1C1(C(=O)Nc3ccccc31)C1=C(N2)C(=O)c2ccccc2C1=O (stereo not drawn) [Compound 7a, 3H-Spiro[benzo[g]furo[3,4-b]quinoline-11,3′-indoline]-1,2′,5,10(4H)-tetraone]
[1]; Homo sapiens, A549, 72 h
  IC50: 1.98 ± 0.16 µM
[2]; Homo sapiens, KB, 72 h
  IC50: 5.33 ± 0.62 µM
[3]; Homo sapiens, HEK293, 72 h
  IC50: 4.89 ± 0.44 µM
[4]; Homo sapiens, MCF7, 72 h
  IC50: 1.95 ± 0.21 µM
[5]; Homo sapiens, HepG2, 72 h
  IC50: 5.33 ± 0.62 µM

## O=C1OCC2=C1C1(C(=O)Nc3ccc(Cl)cc31)C1=C(N2)C(=O)c2ccccc2C1=O (stereo not drawn) [Compound 7b, 5′-Chloro-3H-spiro[benzo[g]furo[3,4-b]quinoline-11,3′-indoline]-1,2′,5,10(4H)-tetraone]
[1]; Homo sapiens, A549, 72 h
  IC50: 1.41 ± 0.12 µM
[2]; Homo sapiens, KB, 72 h
  IC50: 3.15 ± 0.21 µM
[3]; Homo sapiens, HEK293, 72 h
  IC50: 3.32 ± 0.33 µM
[4]; Homo sapiens, MCF7, 72 h
  IC50: 4.2 ± 0.5 µM
[5]; Homo sapiens, HepG2, 72 h
  IC50: 2.32 ± 0.31 µM

## Cc1ccc2c(c1)C1(C(=O)N2)C2=C(COC2=O)NC2=C1C(=O)c1ccccc1C2=O (stereo not drawn) [Compound 7c, 5′-Methyl-3H-spiro[benzo[g]furo[3,4-b]quinoline-11,3′-indoline]-1,2′,5,10(4H)-tetraone]
[1]; Homo sapiens, A549, 72 h
  IC50: 1.91 ± 0.2 µM
[2]; Homo sapiens, KB, 72 h
  IC50: 3.46 ± 0.33 µM
[3]; Homo sapiens, HEK293, 72 h
  IC50: 3.89 ± 0.4 µM
[4]; Homo sapiens, MCF7, 72 h
  IC50: 4.17 ± 0.48 µM
[5]; Homo sapiens, HepG2, 72 h
  IC50: 4.02 ± 0.45 µM

## O=C1OCC2=C1C1(C(=O)Nc3ccc(Br)cc31)C1=C(N2)C(=O)c2ccccc2C1=O (stereo not drawn) [Compound 7d, 5′-Bromo-3H-spiro[benzo[g]furo[3,4-b]quinoline-11,3′-indoline]-1,2′,5,10(4H)-tetraone]
[1]; Homo sapiens, A549, 72 h
  IC50: 1.62 ± 0.17 µM
[2]; Homo sapiens, KB, 72 h
  IC50: 4.75 ± 0.41 µM
[3]; Homo sapiens, HEK293, 72 h
  IC50: 3.52 ± 0.37 µM
[4]; Homo sapiens, MCF7, 72 h
  IC50: 2.07 ± 0.26 µM
[5]; Homo sapiens, HepG2, 72 h
  IC50: 4.34 ± 0.41 µM

## O=C1OCC2=C1C1(C(=O)Nc3c(Br)cc(Br)cc31)C1=C(N2)C(=O)c2ccccc2C1=O (stereo not drawn) [Compound 7f, 5′,7′-Dibromo-3H-spiro[benzo[g]furo[3,4-b]quinoline-11,3′-indoline]-1,2′,5,10(4H)-tetraone]
[1]; Homo sapiens, A549, 72 h
  IC50: 0.9 ± 0.09 µM
[2]; Homo sapiens, KB, 72 h
  IC50: 1.99 ± 0.22 µM
[6]; A549, 0.45 μM
  % early apoptosis cells (Q2-4): 1.76%
  % late apoptosis cells (Q2-2): 1.26%
  % necrotic cells (Q2-1): 0.64%
  % total apoptosis cells: 3.02%
[6]; A549, 0.9 μM
  % early apoptosis cells (Q2-4): 3.13%
  % late apoptosis cells (Q2-2): 1.83%
  % necrotic cells (Q2-1): 0.94%
[6]; A549, 1.8 μM
  % early apoptosis cells (Q2-4): 12.68%
  % late apoptosis cells (Q2-2): 6.72%
  % necrotic cells (Q2-1): 2.53%
  % total apoptosis cells: 19.4%
[7]; A549, 0.45 μM
  % G0/G1: 36.01%
  % G2/M: 13.49%
  % S: 47.96%
[7]; A549, 0.9 μM
  % G0/G1: 26.63%
  % G2/M: 4.17%
  % S: 67.93%
[7]; A549, 1.8 μM
  % G0/G1: 20.81%
  % G2/M: 13.61%
  % S: 63.88%
[3]
  fold lower cytotoxicity against Hek-293 cells than to A549: about 7 fold
[3]; Homo sapiens, HEK293, 72 h
  IC50: 6.7 ± 0.57 µM
[4]; Homo sapiens, MCF7, 72 h
  IC50: 1.84 ± 0.17 µM
[5]; Homo sapiens, HepG2, 72 h
  IC50: 3.28 ± 0.39 µM

## O=C1OCC2=C1C1(C(=O)N(Cc3ccccc3)c3ccccc31)C1=C(N2)C(=O)c2ccccc2C1=O (stereo not drawn) [Compound 7h, 1′-Benzyl-3H-spiro[benzo[g]furo[3,4-b]quinoline-11,3′-indoline]-1,2′,5,10(4H)-tetraone]
[1]; Homo sapiens, A549, 72 h
  IC50: 1.71 ± 0.19 µM
[2]; Homo sapiens, KB, 72 h
  IC50: 3.96 ± 0.34 µM
[3]; Homo sapiens, HEK293, 72 h
  IC50: 2.72 ± 0.19 µM
[4]; Homo sapiens, MCF7, 72 h
  IC50: 3.73 ± 0.38 µM
[5]; Homo sapiens, HepG2, 72 h
  IC50: 4.24 ± 0.38 µM

## O=C1OCC2=C1C1(C(=O)N(Cc3ccc(C(F)(F)F)cc3)c3ccccc31)C1=C(N2)C(=O)c2ccccc2C1=O (stereo not drawn) [Compound 7i, 1′-(4-(Trifluoromethyl)benzyl)-3H-spiro[benzo[g]furo[3,4-b]quinoline-11,3′-indoline]-1,2′,5,10(4H)-tetraone]
[1]; Homo sapiens, A549, 72 h
  IC50: 7.37 ± 0.83 µM
[2]; Homo sapiens, KB, 72 h
  IC50: 4.65 ± 0.44 µM
[3]; Homo sapiens, HEK293, 72 h
  IC50: 4.04 ± 0.42 µM
[4]; Homo sapiens, MCF7, 72 h
  IC50: 3.72 ± 0.35 µM
[5]; Homo sapiens, HepG2, 72 h
  IC50: 4.5 ± 0.48 µM

## O=C1OCC2=C1C1(C(=O)N(Cc3ccc(Cl)cc3)c3ccccc31)C1=C(N2)C(=O)c2ccccc2C1=O (stereo not drawn) [Compound 7j, 1′-(4-Chlorobenzyl)-3H-spiro[benzo[g]furo[3,4-b]quinoline-11,3′-indoline]-1,2′,5,10(4H)-tetraone]
[1]; Homo sapiens, A549, 72 h
  IC50: 6.54 ± 0.69 µM
[2]; Homo sapiens, KB, 72 h
  IC50: 5.6 ± 0.49 µM
[3]; Homo sapiens, HEK293, 72 h
  IC50: 10.3 ± 1.06 µM
[4]; Homo sapiens, MCF7, 72 h
  IC50: 4.09 ± 0.41 µM
[5]; Homo sapiens, HepG2, 72 h
  IC50: 5.78 ± 0.61 µM

## O=C1OCC2=C1C1(C(=O)N(Cc3ccc(Br)cc3F)c3ccccc31)C1=C(N2)C(=O)c2ccccc2C1=O (stereo not drawn) [Compound 7k, 1′-(4-Bromo-2-fluorobenzyl)-3H-spiro[benzo[g]furo[3,4-b]quinoline-11,3′-indoline]-1,2′,5,10(4H)-tetraone]
[1]; Homo sapiens, A549, 72 h
  IC50: 14 ± 1.59 µM
[2]; Homo sapiens, KB, 72 h
  IC50: 27.3 ± 2.15 µM
[3]; Homo sapiens, HEK293, 72 h
  IC50: > 28 µM
[4]; Homo sapiens, MCF7, 72 h
  IC50: 15.1 ± 1.59 µM
[5]; Homo sapiens, HepG2, 72 h
  IC50: 20.9 ± 2.36 µM

## O=C1OCC2=C1C1(C(=O)N(Cc3ccc(C(F)(F)F)cc3)c3ccc(Cl)cc31)C1=C(N2)C(=O)c2ccccc2C1=O (stereo not drawn) [Compound 7l, 5′-Chloro-1′-(4-(trifluoromethyl)benzyl)-3H-spiro[benzo[g]furo[3,4-b]quinoline-11,3′-indoline]-1,2′,5,10(4H)-tetraone]
[1]; Homo sapiens, A549, 72 h
  IC50: 5.93 ± 0.64 µM
[2]; Homo sapiens, KB, 72 h
  IC50: 17.8 ± 1.68 µM
[3]; Homo sapiens, HEK293, 72 h
  IC50: > 27.7 µM
[4]; Homo sapiens, MCF7, 72 h
  IC50: 13.4 ± 1.23 µM
[5]; Homo sapiens, HepG2, 72 h
  IC50: 15.1 ± 1.7 µM

## Cc1ccc2c(c1)N(Cc1ccc(Br)cc1F)C(=O)C21C2=C(COC2=O)NC2=C1C(=O)c1ccccc1C2=O (stereo not drawn) [Compound 7m, 1′-(4-Bromo-2-fluorobenzyl)-6′-methyl-3H-spiro[benzo[g]furo[3,4-b]quinoline-11,3′-indoline]-1,2′,5,10(4H)-tetraone]
[1]; Homo sapiens, A549, 72 h
  IC50: 13.3 ± 0.7 µM
[2]; Homo sapiens, KB, 72 h
  IC50: 51.7 ± 1.78 µM
[3]; Homo sapiens, HEK293, 72 h
  IC50: > 65 µM
[4]; Homo sapiens, MCF7, 72 h
  IC50: 19.9 ± 0.89 µM
[5]; Homo sapiens, HepG2, 72 h
  IC50: 47.5 ± 2.15 µM

## O=C1OCC2=C1C1(C(=O)N(Cc3ccc(C(F)(F)F)cc3)c3cc(Br)c(Br)cc31)C1=C(N2)C(=O)c2ccccc2C1=O (stereo not drawn) [Compound 7n, 5′,6′-Dibromo-1′-(4-(trifluoromethyl)benzyl)-3H-spiro[benzo[g]furo[3,4-b]quinoline-11,3′-indoline]-1,2′,5,10(4H)-tetraone]
[1]; Homo sapiens, A549, 72 h
  IC50: 1.03 ± 0.13 µM
[2]; Homo sapiens, KB, 72 h
  IC50: 4.36 ± 0.4 µM
[3]
  fold lower cytotoxicity against Hek-293 cells than to A549: ~22 fold
[3]; Hek-293 vs MCF7
  fold lower cytotoxicity against Hek-293 cells than to MCF7: about 11 fold
[3]; Homo sapiens, HEK293, 72 h
  IC50: 22.9 ± 2.2 µM
[4]; Homo sapiens, MCF7, 72 h
  IC50: 2.11 ± 0.24 µM
[5]; Homo sapiens, HepG2, 72 h
  IC50: 6.74 ± 0.73 µM

## Cc1c2ccncc2c(C)c2c1[nH]c1ccccc12 [Ellipticine, reference compound]
[1]; Homo sapiens, A549, 72 h
  IC50: 1.34 ± 0.08 µM
[3]; Homo sapiens, HEK293, 72 h
  IC50: 5.64 ± 0.32 µM
[4]; Homo sapiens, MCF7, 72 h
  IC50: 2.07 ± 0.16 µM
[5]; Homo sapiens, HepG2, 72 h
  IC50: 2.07 ± 0.12 µM
